A short description of data set [1]: melting temperature; fluorescence melt of hairpins on a sequencing array, two-state fit, raised by 9.35 °C to match UV melts. Conditions: sodium 0.088 M. The gist of the method: (§1)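 Cy3 signals were normalised both to pre-quench Cy3 and to control constructs. They came from library hairpins carrying annealed Cy3 and quencher oligos on a sequenced MiSeq flow cell, imaged in 50 mM Na-HEPES pH 8.0, 25 mM NaCl, in 2.5 °C steps up to 60 °C. Bootstrapped two-state fits gave melting temperature and folding enthalpy, and four replicates were combined by inverse variance. Fitted temperatures were then raised by 9.35 °C to match UV melts.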

The nature of data set [2]: folding enthalpy; higher = less favourable; fluorescence melt of hairpins on a sequencing array, two-state fit. The following applies: sodium 0.088 M. In short, it runs like this: as §1

Take GACCCCGAAAGGGTTGTC ((((((....)))..))): the Tm in data set [1] turned out to be 43.4 °C. For the same sequence, the folding enthalpy in data set [2] was -60.2 kJ/mol.
Turning to GACCCGGGAAACCGAGTC (((.(((....))).))), in data set [1], the Tm was 45.3 °C. Further, the folding enthalpy in data set [2] is -137 kJ/mol.
In the same order, the values of GACCCGGGAAACCGGGCC (.(((((....))))).) are 53.3 °C and -52.5 kJ/mol.
The like results for GACCGACGAAAGTCAGTC (((.(((....))).))) were, in that order, 47.9 °C and -98.2 kJ/mol.
The like results for GACCGACGAAAGTCTGTC (((.(((....))).))) were, in that order, 48.7 °C and -130 kJ/mol.
Turning to GACCGAGGAAACCCGGTC (((((.(....).))))), in data set [1], the Tm turned out to be 53.2 °C. In data set [2], the folding enthalpy was -152 kJ/mol.
For GACCGCACGAAAGTGGTC (((..(((....)))))), the Tm in data set [1] came to 47 °C. Further, the folding enthalpy in data set [2] is -88.2 kJ/mol.
In the same order, the values of GACCGCCCGAAAGGGGTC (((..(((....)))))) are 42.3 °C and -64.3 kJ/mol.
For GACCGCCGAAAGGCCGTC (((.(((....))).))), the Tm in data set [1] was 50.7 °C. Besides, the folding enthalpy in data set [2] was -78.8 kJ/mol.
In the same order, the values of GACCGCGAAAGCGACGTC ((((((....)))..))) are 45.8 °C and -55.2 kJ/mol.
GACCGCGAAAGCGGAGTC ((((((....)))..))): the Tm in data set [1] turned out to be 40.6 °C. Besides, the folding enthalpy in data set [2] is -31.9 kJ/mol.
The like results for GACCGCGAAAGCGGGTC ((((((....))).))) were, in that order, 68.8 °C and -50 kJ/mol.
For the sequence GACCGCGAAAGCGGTGTC ((((((....)))..))), the Tm in data set [1] was found to be 63.8 °C. In data set [2], the folding enthalpy is -36.4 kJ/mol.
In the same order, the values of GACCGCGAAAGCGTTGTC ((((((....)))..))) are 40.1 °C and -55.1 kJ/mol.
In the same order, the values of GACCGCGGAAACGCAGTC (((.(((....))).))) are 48.9 °C and -103 kJ/mol.
In the same order, the values of GACCGGAAACGGTC (((((....))))) are 67.5 °C and -118 kJ/mol.
In the case of GACCGGCCGAAAGGCGTC (((..(((....)))))), the Tm in data set [1] amounted to 38.4 °C. For the same sequence, in data set [2], the folding enthalpy was -52.2 kJ/mol.
In the case of GACCGTGGAAACACAGTC (((.(((....))).))), the Tm in data set [1] was 40.5 °C. Further, the folding enthalpy in data set [2] is -99.5 kJ/mol.
With GACCGTGGAAACATGGTC ((((.((....)).)))), the Tm in data set [1] was determined as 54.2 °C. In addition, the folding enthalpy in data set [2] is -181 kJ/mol.
In the same order, the values of GACCGTGGAAACGTGGTC ((((..(....)..)))) are 45.5 °C and -98.7 kJ/mol.
The like results for GACCTCCGAAAGGAGTC (((.(((....)))))) were, in that order, 49.2 °C and -63.8 kJ/mol.
The like results for GACCTCCGAAAGGATGTC (((.(((....))).))) were, in that order, 47.3 °C and -136 kJ/mol.
With GACCTGCCGAAAGGCGTC (((..(((....)))))), in data set [1], the Tm amounted to 29.3 °C. In data set [2], the folding enthalpy is -38.3 kJ/mol.
The like results for GACCTGCGAAAGCAAGTC (((.(((....))).))) were, in that order, 47.1 °C and -106 kJ/mol.
The like results for GACCTGGCGAAAGCCGTC (((..(((....)))))) were, in that order, 34.9 °C and -23.5 kJ/mol.
In the same order, the values of GACCTTGGAAACAAAGTC (((.(((....))).))) are 26 °C and -85 kJ/mol.
On to GACCTTGGAAACAAGACC (..((((....))))..), for which the Tm in data set [1] was 20 °C. The folding enthalpy in data set [2] is -45.7 kJ/mol.
The like results for GACCTTGGAAACAAGATC ((.((((....)))).)) were, in that order, 30.6 °C and -88 kJ/mol.
The like results for GACGAAACGAAAGTTGTC (((..(((....)))))) were, in that order, 35 °C and -82.2 kJ/mol.
The like results for GACGAACGAAAGTTGGTC (((.(((....))).))) were, in that order, 48.8 °C and -153 kJ/mol.
Take GACGAAGGAAACTCCGTC ((((.((....)).)))): the Tm in data set [1] turned out to be 37.7 °C. Moreover, the folding enthalpy in data set [2] is -109 kJ/mol.
The like results for GACGACCGAAAGGTGGTC (((.(((....))).))) were, in that order, 56 °C and -145 kJ/mol.
The like results for GACGACCGAAAGGTTGTC (((.(((....))).))) were, in that order, 63.4 °C and -177 kJ/mol.
GACGACGAAAGTCCGTC ((((((....))).))): the Tm in data set [1] stood at 53.4 °C. For the same sequence, the folding enthalpy in data set [2] is -125 kJ/mol.
In the same order, the values of GACGACGAAAGTCCTGTC ((((((....)))..))) are 31.4 °C and -68.6 kJ/mol.
The like results for GACGACGAAAGTCGAGTC ((((((....)))..))) were, in that order, 39.7 °C and -43.9 kJ/mol.
The like results for GACGACGAAAGTCGGTC ((((((....))).))) were, in that order, 60.3 °C and -51.1 kJ/mol.

(Values after the array DNA melting data of Ke et al. (doi:10.1101/2024.01.08.574731).)
